Published values from different studies.
Each line is one published result; the experiments were not run side by side.
CSNK1A1L: Casein kinase I isoform alpha-like (CSNK1A1L, Homo sapiens, UniProt Q8N752)
PBRM1 BD2: Protein polybromo-1, BD2 (PBRM1, Homo sapiens, UniProt Q86U86)
ADORA2B: Adenosine receptor A2b (ADORA2B, Homo sapiens, UniProt P29275)
BRD2 BD2: Bromodomain-containing protein 2, BD2 (BRD2, Homo sapiens, UniProt P25440)
PBRM1 bromodomain: Protein polybromo-1, bromodomain (PBRM1, Homo sapiens, UniProt Q86U86)

target | test | setting | endpoint | result | SMILES
Serine/threonine-protein kinase N2 (PKN2, Homo sapiens, UniProt Q16513) | enzyme activity, inhibitor | 0.5 µM | remaining activity | 14% | CCCOc1ccc(OC)c(F)c1C(=O)c1ccc(C(=O)N[C@@H]2CNC[C@H]2NC(=O)c2ccc3[nH]ncc3c2)cc1
CSNK1A1L | cell-free assay | 20 µM | remaining signal | 39% | Nc1ncnc2occ(-c3ccc(NC(=O)Nc4cc(C(F)(F)F)ccc4F)cc3)c12
PBRM1 BD2 | thermal stability, DSF | 100 µM | ΔTm | 4.96 °C | CC(C)(C)C/C=C1\CCn2c1nc(=O)c1c(Cl)cccc12
CAAX prenyl protease 2 (Homo sapiens, UniProt Q9Y256) | enzyme activity, inhibitor | 10 µM | remaining activity | < 40% | CC(C)(C)c1ccc(NC(c2ccccc2)c2ccc3ccccc3c2O)cc1 (stereo not shown)
ADORA2B | ligand displacement, radioligand | 10 µM, cell membranes | inhibition | 9% | CCCCCCN1CCCn2c1nc1c2c(=O)n(C)c(=O)n1C
BRD2 BD2 | thermal stability, DSF | 10 µM | ΔTm | 0.4 °C | Cc1cc2c(cc1N1C(=O)c3cccc4c(Cl)ccc(c34)C1=O)n(C)c(=O)n2C
PBRM1 BD2 | thermal stability, DSF | 100 µM | ΔTm | 1.44 °C | CN(C)/C=C1\CCCn2c1nc(=O)c1c(Cl)cccc12
BRD2 BD2 | binding, competition with immobilised ligand | 1 µM | remaining binding | 10% | NS(=O)(=O)c1ccc(Nc2nc(-c3ccc(F)cc3)c3ccccc3n2)cc1
PBRM1 bromodomain | thermal stability, DSF | 100 µM | ΔTm | 5.03 °C | CC/C=C1\CCn2c1nc(=O)c1c(Cl)cccc12
Protein polybromo-1, BD1 (PBRM1, Homo sapiens, UniProt Q86U86) | thermal stability, DSF | 10 µM | ΔTm | 0.28 °C | C[S+]([O-])c1ccc(-c2nc(-c3ccncc3)c(-c3ccc(F)cc3)[nH]2)cc1 (stereo not shown)
PBRM1 BD2 | thermal stability, DSF | 100 µM | ΔTm | 2.07 °C | CCC(/C=C1\CCn2c1nc(=O)c1ccc(Cl)cc12)CC
Aldehyde dehydrogenase, mitochondrial (ALDH2, Homo sapiens, UniProt P05091) | enzyme activity, inhibitor, absorbance | 10 µM | remaining activity | 20.7% | Cc1oc2cc3oc(=O)c(C)c(C)c3cc2c1C
Muscarinic acetylcholine receptor M1 (CHRM1, Homo sapiens, UniProt P11229) | cell-free assay | 10 µM | inhibition | 2.6% | COc1cc(NC(C)=O)c(Cl)cc1C(=O)Nc1nccs1
PBRM1 BD2 | thermal stability, DSF | 100 µM | ΔTm | 3.03 °C | CCC/C=C1\CCn2c1nc(=O)c1c(Cl)cccc12
ADORA2B | ligand displacement, radioligand | 10 µM, cell membranes | inhibition | 1% | CCCN1CCCn2c1nc1c2c(=O)n(C)c(=O)n1C
PBRM1 BD2 | thermal stability, DSF | 100 µM | ΔTm | 0.47 °C | CCC(/C=C1\CCn2c1nc(=O)c1cc(Cl)ccc12)CC
Tyrosine-protein kinase JAK1 (JAK1, Homo sapiens, UniProt P23458) | enzyme activity, inhibitor, FRET | 1 µM | inhibition | 0% | CN(C)C1CCN(CC#Cc2nn(C3CCCC3)c3nc(NCc4ccccc4)ncc23)C1 (stereo not shown)
CSNK1A1L | enzyme activity | 23.5 nM | remaining activity | 100% | Cc1ccc(C(=O)Nc2ccc(CN3CCN(C)CC3)c(C(F)(F)F)c2)cc1C#Cc1cnc2cccnn12
Bromodomain-containing protein 2, BD1 (BRD2, Homo sapiens, UniProt P25440) | thermal stability, DSF | 10 µM | ΔTm | 1.18 °C | Oc1ccc(-c2nc(-c3ccncc3)c(-c3ccc(F)cc3)[nH]2)cc1
Serine/threonine-protein kinase N3 (PKN3, Homo sapiens, UniProt Q6P5Z2) | enzyme activity, inhibitor | 1 µM | remaining activity | 40.2% | CC(C)(O)[C@H]1CC[C@H](Nc2ccc3ncc(-c4cccc(C(F)(F)F)c4)n3n2)CC1
PBRM1 BD2 | thermal stability, DSF | 10 µM | ΔTm | 0.23 °C | Cc1cnc(Nc2ccc(OCCN3CCCC3)cc2)nc1Nc1cccc(S(=O)(=O)NC(C)(C)C)c1
PBRM1 bromodomain | thermal stability, DSF | 100 µM | ΔTm | 2.23 °C | CCC(/C=C1\CCn2c1nc(=O)c1c(Cl)c(Cl)ccc12)CC
